In ChEMBL document CHEMBL4619773, “Chemoreactive-Inspired Discovery of Influenza A Virus Dual Inhibitor to Block Hemagglutinin-Mediated Adsorption and Membrane Fusion” (J Med Chem, 2020) one finds inhibition data, which are given here for one molecule.

Calls of active or inactive are those of the source. The rule behind the calls is not given here.

Test [1] has as its system Influenza A virus (A/Puerto Rico/8/1934(H1N1)). Put plainly: Inhibition of Hemagglutinin T359A mutant in Influenza A virus (A/Puerto Rico/8/1934(H1N1))/H1N1 pseudovirus infected in 293FT cells assessed as reduction in virus infection at 50 ug/ml pre-treated with virus before infection and measured after 48 hrs by inverted fluorescence microscopy. The format is cell-based. A digest of the protocol:
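PR8 pseudoviruses (IAV-GFP) carrying wild-type HA or a mutant HA (T30N/E233D/T359A or T359A) were made in 293FT cells by co-transfecting HA, NA, HIV backbone and GFP reporter plasmids, and supernatants were harvested at 48 h. Pseudovirus was pretreated with compound at 50 µg/ml for 1 h at 37 °C before infection. Infected GFP-positive cells were viewed by fluorescence microscopy 48 h p.i.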

Test [2] shares this test system. Put plainly: Inhibition of Hemagglutinin T30N/E233D/T359A mutant in Influenza A virus (A/Puerto Rico/8/1934(H1N1))/H1N1 pseudovirus infected in 293FT cells assessed as reduction in virus infection at 50 ug/ml pre-treated with virus before infection and measured after 48 hrs by inverted fluorescence microscopy. The class given is cell-based. A digest of the protocol: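 GFP-reporter lentiviral pseudoviruses bearing PR8 wild-type or mutant (T30N/E233D/T359A or T359A) HA plus NA were produced in 293FT cells. Pseudovirus was pretreated with 50 µg/ml compound for 1 h at 37 °C before infection. GFP-positive cells were counted by fluorescence microscopy at 48 h p.i.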

Turning to `CC(=O)c1cc(C)c(O)c(Cc2[nH]c3ccccc3c2Cc2c(O)c(C)cc(C(C)=O)c2O)c1O`, the inhibition entry in test [1] and in test [2] was “inactive” throughout.
